Laboratory results: ChEMBL document CHEMBL4425169 (ACS Med Chem Lett, 2016)
Active and inactive are the calls of the source. No cut-off for these calls is given here.

Key:
Rattus norvegicus [1] = assay: Natriuretic activity in Sprague-Dawley rat at 3 mg/kg via oral gavage administered 30 mins prior to void induction by loading saline measured upto 4 hrs relative to vehicle treated control; type: functional
In short: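 Acute 4 h diuresis/natriuresis study in SD rats given a single oral dose, n = 5 per group. Urinary sodium output is expressed as fold increase over vehicle-treated animals, with significance tested against vehicle.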

[2] = Drug metabolism in rat hepatocytes assessed as glucuronidation at 1 uM measured at 120 mins; type: ADME, cell-based, Hepatocyte; settings: read-out: Drug metabolism
[3] = Half life in human; type: ADME
[4] = Cardiotoxicity in vagotomized cardiovascular dog model assessed as effect on QT/QTc interval at plasma concentration <= 11.6 uM at 1 to 7 mg/kg, iv administered during three sequential 30 min periods; type: toxicity, organism-based, Canis lupus familiaris; settings: in vivo, 0.5 h
In short: (§1)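 Anesthetized, vagotomized dogs received IV infusions over sequential periods at 1, 2 and 7 mg/kg (10 mg/kg cumulative). Heart rate, mean arterial pressure and ECG intervals (PR, QRS, QT/QTc) were recorded predose and during each infusion period. Plasma concentrations were measured.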

[5] = target: Somatostatin receptor type 1 (Homo sapiens, UniProt P30872); assay: Inhibition of somatostatin receptor subtype 1 (unknown origin)
Chain of Somatostatin receptor type 1 (P30872 whole entry): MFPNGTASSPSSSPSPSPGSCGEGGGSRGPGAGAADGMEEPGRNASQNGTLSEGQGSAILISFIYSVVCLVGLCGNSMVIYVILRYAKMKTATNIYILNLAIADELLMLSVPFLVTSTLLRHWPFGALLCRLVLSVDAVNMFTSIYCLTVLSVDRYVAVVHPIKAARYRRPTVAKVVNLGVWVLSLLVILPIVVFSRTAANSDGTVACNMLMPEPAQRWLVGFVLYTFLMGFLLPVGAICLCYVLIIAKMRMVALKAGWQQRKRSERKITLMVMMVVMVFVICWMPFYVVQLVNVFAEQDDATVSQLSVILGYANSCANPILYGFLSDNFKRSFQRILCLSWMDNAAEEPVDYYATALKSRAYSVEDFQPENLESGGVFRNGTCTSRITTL

Rattus norvegicus [6] = assay: Diuretic activity in Sprague-Dawley rat at 1 mg/kg via oral gavage administered 30 mins prior to void induction by loading saline measured upto 4 hrs relative to vehicle treated control; type: functional
In short: (§2)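 Acute rat diuresis model in male-unspecified Sprague-Dawley rats, single oral dose, urine collected over 4 h. Urine volume, sodium excretion and potassium excretion expressed as fold increase over vehicle-treated controls; n = 5 per group; significance tested against vehicle.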

[7] = Cardiotoxicity in vagotomized cardiovascular dog model assessed as effect on PR interval at plasma concentration <= 11.6 uM at 1 to 7 mg/kg, iv administered during three sequential 30 min periods; type: toxicity, organism-based, Canis lupus familiaris; settings: in vivo, 0.5 h; in short: as §1
[8] = target: T1, Sodium-dependent serotonin transporter (Homo sapiens, UniProt P31645); assay: Inhibition of [3H]-serotonin uptake at human SERT transfected in HEK293 cells; type: cell-based
T1 sequence (P31645 whole entry): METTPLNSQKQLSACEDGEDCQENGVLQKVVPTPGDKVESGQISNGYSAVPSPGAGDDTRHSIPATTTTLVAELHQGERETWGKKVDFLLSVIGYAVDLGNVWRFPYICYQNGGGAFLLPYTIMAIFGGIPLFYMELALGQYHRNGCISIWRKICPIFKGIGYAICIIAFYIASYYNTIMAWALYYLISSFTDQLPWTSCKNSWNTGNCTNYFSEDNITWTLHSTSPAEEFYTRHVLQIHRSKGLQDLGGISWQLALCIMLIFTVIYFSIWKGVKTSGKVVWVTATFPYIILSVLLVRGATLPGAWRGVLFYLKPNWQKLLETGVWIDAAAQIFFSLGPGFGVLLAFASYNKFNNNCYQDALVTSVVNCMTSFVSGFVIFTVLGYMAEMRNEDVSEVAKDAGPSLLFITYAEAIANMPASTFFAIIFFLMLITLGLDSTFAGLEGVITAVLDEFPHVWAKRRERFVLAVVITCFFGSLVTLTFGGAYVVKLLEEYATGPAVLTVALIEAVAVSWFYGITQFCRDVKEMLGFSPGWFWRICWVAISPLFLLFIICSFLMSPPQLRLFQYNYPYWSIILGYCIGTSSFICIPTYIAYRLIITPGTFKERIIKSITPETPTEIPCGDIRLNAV

[9] = Half life in rhesus monkey at 1 mg/kg, iv or 2 mg/kg, po; type: ADME, organism-based, Macaca mulatta; settings: in vivo
Rattus norvegicus [10] = assay: Natriuretic activity in Sprague-Dawley rat at 1 mg/kg via oral gavage administered 30 mins prior to void induction by loading saline measured upto 4 hrs relative to vehicle treated control; type: functional; in short: as §2
[11] = Drug metabolism in bile duct cannulated rat assessed as glucuronidation; type: ADME
[12] = Drug metabolism in monkey hepatocytes assessed as lactone hydrolysis at 1 uM measured at 120 mins; type: ADME, cell-based, Macaca mulatta, Hepatocyte; settings: rhesus monkey, read-out: Drug metabolism
Rattus norvegicus [13] = assay: Antihypertensive activity in spontaneously hypertensive rat assessed as reduction in systolic blood pressure at 10 mg/kg via oral gavage qd administered for 4 days measured on day 4 by telemetry (reference value: 2.5 +/- 2.2 mmHg); type: functional
[14] = Dose normalized AUC in rhesus monkey at 2 mg/kg, po; type: ADME, organism-based, Macaca mulatta; settings: in vivo
Cytochrome P450 2C9 = Cytochrome P450 2C9 (Homo sapiens, UniProt P11712); assay: Reversible inhibition of human CYP2C9; type: ADME
Chain of Cytochrome P450 2C9 (P11712 whole entry): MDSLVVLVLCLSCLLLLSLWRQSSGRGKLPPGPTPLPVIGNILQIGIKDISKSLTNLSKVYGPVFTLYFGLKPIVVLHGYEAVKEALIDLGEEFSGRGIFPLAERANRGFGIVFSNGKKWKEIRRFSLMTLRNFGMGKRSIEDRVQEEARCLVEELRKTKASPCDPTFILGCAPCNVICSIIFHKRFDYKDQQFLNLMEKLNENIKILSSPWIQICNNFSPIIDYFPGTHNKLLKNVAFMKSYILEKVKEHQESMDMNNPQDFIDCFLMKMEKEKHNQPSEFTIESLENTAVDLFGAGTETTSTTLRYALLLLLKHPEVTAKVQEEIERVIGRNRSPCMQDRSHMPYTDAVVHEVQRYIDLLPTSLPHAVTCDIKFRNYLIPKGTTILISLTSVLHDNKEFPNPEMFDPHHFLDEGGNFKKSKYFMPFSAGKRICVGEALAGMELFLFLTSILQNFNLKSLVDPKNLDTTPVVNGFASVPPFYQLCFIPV

[15] = Clearance in dog at 1 mg/kg, iv or 2 mg/kg, po; type: ADME, organism-based, Canis lupus familiaris; settings: in vivo
[16] = target: Voltage-gated inwardly rectifying potassium channel KCNH2 (Homo sapiens, UniProt Q12809); assay: Inhibition of human ERG after 6 mins by electrophysiological assay
Chain of Voltage-gated inwardly rectifying potassium channel KCNH2 (Q12809 whole entry): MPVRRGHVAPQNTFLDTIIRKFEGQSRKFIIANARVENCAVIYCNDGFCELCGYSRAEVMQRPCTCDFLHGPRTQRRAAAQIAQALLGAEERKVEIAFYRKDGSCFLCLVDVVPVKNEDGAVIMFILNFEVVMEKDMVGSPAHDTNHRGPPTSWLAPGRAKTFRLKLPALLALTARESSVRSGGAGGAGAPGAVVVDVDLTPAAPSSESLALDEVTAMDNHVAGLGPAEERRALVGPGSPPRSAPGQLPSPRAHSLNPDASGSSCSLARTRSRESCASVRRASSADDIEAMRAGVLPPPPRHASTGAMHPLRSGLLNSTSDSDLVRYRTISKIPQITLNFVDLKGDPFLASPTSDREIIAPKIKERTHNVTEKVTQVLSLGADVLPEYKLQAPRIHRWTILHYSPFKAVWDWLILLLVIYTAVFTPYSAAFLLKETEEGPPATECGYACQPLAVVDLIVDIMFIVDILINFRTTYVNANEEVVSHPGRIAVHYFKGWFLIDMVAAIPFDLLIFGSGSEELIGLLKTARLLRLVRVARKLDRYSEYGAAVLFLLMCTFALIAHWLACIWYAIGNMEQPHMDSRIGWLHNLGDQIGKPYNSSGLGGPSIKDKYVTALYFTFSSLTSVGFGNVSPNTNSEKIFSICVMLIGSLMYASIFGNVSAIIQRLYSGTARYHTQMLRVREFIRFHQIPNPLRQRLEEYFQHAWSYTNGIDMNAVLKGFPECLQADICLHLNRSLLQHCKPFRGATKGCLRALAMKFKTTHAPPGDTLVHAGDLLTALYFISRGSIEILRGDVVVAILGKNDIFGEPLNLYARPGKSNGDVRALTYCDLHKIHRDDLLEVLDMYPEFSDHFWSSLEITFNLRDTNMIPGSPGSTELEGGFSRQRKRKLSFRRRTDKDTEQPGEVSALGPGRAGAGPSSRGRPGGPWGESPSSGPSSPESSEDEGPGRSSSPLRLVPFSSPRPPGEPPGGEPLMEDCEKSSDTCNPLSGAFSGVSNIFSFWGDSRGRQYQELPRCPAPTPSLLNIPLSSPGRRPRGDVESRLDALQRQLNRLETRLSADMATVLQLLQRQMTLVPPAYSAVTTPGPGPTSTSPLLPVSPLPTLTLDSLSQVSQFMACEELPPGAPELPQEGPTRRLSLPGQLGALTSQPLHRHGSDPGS

[17] = Dose normalized AUC in rat at 2 mg/kg, po; type: ADME, organism-based; settings: in vivo
In short: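 Rats dosed once at 1 mg/kg IV and, separately, 2 mg/kg PO, with n = 3. Derived parameters were plasma clearance, Vdss, dose-normalized oral AUC (μM·h·kg/mg), half-life, and oral bioavailability (F%).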

[18] = Volume of distribution at steady state in dog at 1 mg/kg, iv or 2 mg/kg, po; type: ADME, organism-based, Canis lupus familiaris; settings: in vivo, read-out: Vdss
Rattus norvegicus [19] = assay: Natriuretic activity in Sprague-Dawley rat at 10 mg/kg via oral gavage administered 30 mins prior to void induction by loading saline measured upto 4 hrs relative to vehicle treated control; type: functional
In short: (§3)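 Acute 4 h study in Sprague-Dawley rats after oral dosing, n = 5 per group. Urine volume and sodium and potassium excretion were expressed as fold increase over vehicle-treated animals. Significance was tested versus vehicle (p < 0.05 or p < 0.01).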

[20] = target: Sodium channel protein type 5 subunit alpha (Homo sapiens, UniProt Q14524); assay: Inhibition of Nav1.5 (unknown origin)
Chain of Sodium channel protein type 5 subunit alpha (Q14524 whole entry): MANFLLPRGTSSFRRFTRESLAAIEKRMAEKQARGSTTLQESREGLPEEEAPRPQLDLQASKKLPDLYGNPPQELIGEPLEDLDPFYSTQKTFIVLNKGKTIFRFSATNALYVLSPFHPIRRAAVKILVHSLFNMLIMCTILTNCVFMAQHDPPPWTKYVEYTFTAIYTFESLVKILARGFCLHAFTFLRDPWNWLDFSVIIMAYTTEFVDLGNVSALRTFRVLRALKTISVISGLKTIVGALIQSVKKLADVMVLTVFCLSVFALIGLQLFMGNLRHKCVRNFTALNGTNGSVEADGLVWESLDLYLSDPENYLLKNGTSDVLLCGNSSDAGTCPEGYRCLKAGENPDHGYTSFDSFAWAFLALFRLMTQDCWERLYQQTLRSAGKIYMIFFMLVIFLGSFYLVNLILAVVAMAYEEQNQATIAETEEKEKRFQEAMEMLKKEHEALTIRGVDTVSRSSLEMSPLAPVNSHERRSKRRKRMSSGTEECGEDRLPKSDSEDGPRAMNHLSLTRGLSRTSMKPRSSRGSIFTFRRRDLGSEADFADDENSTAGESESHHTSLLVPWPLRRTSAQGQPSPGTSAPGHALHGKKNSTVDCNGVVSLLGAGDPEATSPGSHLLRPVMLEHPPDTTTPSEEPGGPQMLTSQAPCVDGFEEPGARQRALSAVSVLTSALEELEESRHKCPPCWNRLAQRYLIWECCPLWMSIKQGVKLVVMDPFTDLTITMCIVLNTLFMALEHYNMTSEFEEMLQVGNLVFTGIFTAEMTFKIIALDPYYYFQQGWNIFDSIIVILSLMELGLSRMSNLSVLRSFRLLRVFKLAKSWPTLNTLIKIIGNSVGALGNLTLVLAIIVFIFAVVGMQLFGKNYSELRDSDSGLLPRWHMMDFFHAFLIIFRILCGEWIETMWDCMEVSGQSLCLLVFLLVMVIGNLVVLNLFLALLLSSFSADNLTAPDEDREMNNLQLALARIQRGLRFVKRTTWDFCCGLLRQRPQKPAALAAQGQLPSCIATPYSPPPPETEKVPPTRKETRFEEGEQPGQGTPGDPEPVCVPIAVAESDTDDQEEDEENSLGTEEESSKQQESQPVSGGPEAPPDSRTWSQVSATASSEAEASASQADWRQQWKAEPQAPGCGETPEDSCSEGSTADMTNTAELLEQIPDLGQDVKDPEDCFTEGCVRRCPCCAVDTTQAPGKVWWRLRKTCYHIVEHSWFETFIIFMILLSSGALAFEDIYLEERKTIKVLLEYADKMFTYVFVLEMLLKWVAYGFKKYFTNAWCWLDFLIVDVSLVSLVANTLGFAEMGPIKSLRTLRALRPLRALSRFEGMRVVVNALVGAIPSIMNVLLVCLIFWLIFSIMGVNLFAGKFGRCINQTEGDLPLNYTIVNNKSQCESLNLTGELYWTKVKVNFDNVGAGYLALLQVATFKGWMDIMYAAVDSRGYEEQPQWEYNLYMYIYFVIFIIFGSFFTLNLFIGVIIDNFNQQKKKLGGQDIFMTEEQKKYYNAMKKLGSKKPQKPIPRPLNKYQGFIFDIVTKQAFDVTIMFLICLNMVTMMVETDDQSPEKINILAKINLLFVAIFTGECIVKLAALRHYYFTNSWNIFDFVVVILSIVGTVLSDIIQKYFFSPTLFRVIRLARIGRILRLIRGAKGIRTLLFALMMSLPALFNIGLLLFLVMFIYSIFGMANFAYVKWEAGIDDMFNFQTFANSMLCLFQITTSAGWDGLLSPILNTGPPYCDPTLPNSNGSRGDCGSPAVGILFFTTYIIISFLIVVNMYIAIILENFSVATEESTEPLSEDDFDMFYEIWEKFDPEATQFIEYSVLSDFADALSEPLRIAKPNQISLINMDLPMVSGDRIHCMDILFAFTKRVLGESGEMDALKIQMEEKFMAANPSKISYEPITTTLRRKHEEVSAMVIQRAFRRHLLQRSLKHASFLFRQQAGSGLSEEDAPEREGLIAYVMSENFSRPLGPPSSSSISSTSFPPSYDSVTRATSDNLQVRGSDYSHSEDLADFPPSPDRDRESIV

Rattus norvegicus [21] = assay: Antihypertensive activity in spontaneously hypertensive rat assessed as reduction in systolic blood pressure at 3 mg/kg via oral gavage qd administered for 4 days measured on day 4 by telemetry (reference value: 2.5 +/- 2.2 mmHg); type: functional
[22] = Oral bioavailability in dog at 2 mg/kg; type: ADME, organism-based, Canis lupus familiaris; settings: in vivo
[23] = Drug metabolism in human hepatocytes assessed as glucuronidation at 1 uM measured at 120 mins; type: ADME, cell-based, Hepatocyte; settings: read-out: Drug metabolism
[24] = target: T1, Sodium-dependent serotonin transporter; assay: Inhibition of human SERT
Rattus norvegicus [25] = assay: Diuretic activity in Sprague-Dawley rat at 10 mg/kg via oral gavage administered 30 mins prior to void induction by loading saline measured upto 4 hrs relative to vehicle treated control; type: functional; in short: as §3
Rattus norvegicus [26] = assay: Antihypertensive activity in spontaneously hypertensive rat assessed as reduction in systolic blood pressure at 1 mg/kg via oral gavage qd administered for 4 days measured on day 4 by telemetry (reference value: 2.5 +/- 2.2 mmHg); type: functional
[27] = Drug metabolism in dog hepatocytes assessed as lactone hydrolysis at 1 uM measured at 120 mins; type: ADME, cell-based, Canis lupus familiaris, Hepatocyte; settings: read-out: Drug metabolism
[28] = Dose normalized AUC in dog at 2 mg/kg, po; type: ADME, organism-based, Canis lupus familiaris; settings: in vivo
[29] = Cardiotoxicity in vagotomized cardiovascular dog model assessed as effect on QRS complex at plasma concentration <= 11.6 uM at 1 to 7 mg/kg, iv administered during three sequential 30 min periods; type: toxicity, organism-based, Canis lupus familiaris; settings: in vivo, 0.5 h; in short: as §1
[30] = target: T2, Inward rectifier potassium channel 4 (Homo sapiens) (UniProt P48050); assay: Inhibition of Kir2.3 (unknown origin) upto 30 uM
T2 sequence (whole entry): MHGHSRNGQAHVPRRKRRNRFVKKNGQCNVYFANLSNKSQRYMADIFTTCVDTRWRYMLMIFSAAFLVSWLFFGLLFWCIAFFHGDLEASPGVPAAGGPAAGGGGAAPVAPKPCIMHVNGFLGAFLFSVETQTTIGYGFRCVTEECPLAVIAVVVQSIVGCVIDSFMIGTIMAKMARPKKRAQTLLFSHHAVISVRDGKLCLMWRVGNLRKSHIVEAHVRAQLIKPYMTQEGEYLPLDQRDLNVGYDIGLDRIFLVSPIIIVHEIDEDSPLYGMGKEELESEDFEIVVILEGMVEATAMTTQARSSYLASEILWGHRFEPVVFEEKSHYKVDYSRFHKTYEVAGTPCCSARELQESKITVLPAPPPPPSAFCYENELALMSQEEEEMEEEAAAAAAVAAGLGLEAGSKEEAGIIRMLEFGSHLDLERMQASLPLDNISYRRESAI

[31] = Cardiotoxicity in vagotomized cardiovascular dog model assessed as effect on heart rate at plasma concentration <= 11.6 uM at 1 to 7 mg/kg, iv administered during three sequential 30 min periods; type: toxicity, organism-based, Canis lupus familiaris; settings: in vivo, 0.5 h; in short: as §1

With `Cc1c([C@@H](O)CN2CCN(C[C@H](O)c3ccc4c(c3C)COC4=O)CC2)ccc2c1COC2=O` [MK-7145] as the molecule, how does the “fold change (FC)” value (Rattus norvegicus [1]) read?
Its value is 8.

And the metabolised at 2 h, 1 µM [2]?
Its metabolised at 2 h, 1 µM is less than 1%.

What about the half-life [3] of the same molecule?
Its half-life is 5 h.

And the Activity [4]?
Its Activity is “Non-Toxic”.

What about the IC50 [5] of the same molecule?
Its IC50 is 2630 nM.

And the “fold change (FC)” value (Rattus norvegicus [6])?
Its value is 8.6.

And the Activity [7]?
Its Activity is “Non-Toxic”.

And the IC50 [8]?
Its IC50 is 2400 nM.

What about the half-life [9] of the same molecule?
The half-life was 4 h.

What about the “fold change (FC)” value (Rattus norvegicus [10]) of the same molecule?
The value was 8.6.

And the Drug metabolism [11]?
Its Drug metabolism is “Metabolite_Detected”.

And the metabolised at 2 h, 1 µM [12]?
Its metabolised at 2 h, 1 µM is less than 1%.

And the Activity (Rattus norvegicus [13])?
Its Activity is 19.9 mmHg.

And the AUC/dose [14]?
The AUC/dose was 0.3 µM·kg·h/mg.

And the IC50 (Cytochrome P450 2C9)?
The IC50 was greater than 50000 nM.

And the clearance [15]?
The clearance was 56 mL/min/kg.

And the IC50 [16]?
Its IC50 is 22000 nM.

And the AUC/dose [17]?
The AUC/dose was 0.14 µM·kg·h/mg.

And the Vd [18]?
The Vd was 7.5 L/kg.

And the “fold change (FC)” value (Rattus norvegicus [19])?
The value was 8.5.

And the IC50 [20]?
The IC50 was greater than 30000 nM.

And the Activity (Rattus norvegicus [21])?
Its Activity is 12.4 mmHg.

What about the bioavailability [22] of the same molecule?
Its bioavailability is 51%.

What about the metabolised at 2 h, 1 µM [23] of the same molecule?
The metabolised at 2 h, 1 µM was less than 1%.

What about the IC50 [24] of the same molecule?
The IC50 was 120 nM.

And the “fold change (FC)” value (Rattus norvegicus [25])?
The value was 9.4.

And the Activity (Rattus norvegicus [26])?
Its Activity is 9.4 mmHg.

What about the metabolised at 2 h, 1 µM [27] of the same molecule?
Its metabolised at 2 h, 1 µM is less than 1%.

What about the AUC/dose [28] of the same molecule?
Its AUC/dose is 0.32 µM·kg·h/mg.

And the Activity [29]?
The Activity was “Non-Toxic”.

What about the inhibition [30] of the same molecule?
The inhibition was “inactive”.

What about the Activity [31] of the same molecule?
Its Activity is “Non-Toxic”.
